Assay results reported in publication PMC4492651 (Drug Design, Development and Therapy, 2015).
Like-named read-outs stand apart in the source and are kept apart here.

Key:
[1] = test system: carrageenan-induced thrombosis; test: Model of carrageenan-induced thrombosis; format: in vivo, KM mice; details: n=10; for Black tail length (cm) 24 hours / Black tail occurrence (%) 24 hours: 24 hours after carrageenan; for Black tail length (cm) 24 hours / Black tail length (cm) 48 hours: mean ± SD; for Black tail length (cm) 48 hours / Black tail occurrence (%) 48 hours: 48 hours after carrageenan
[2] = test system: transient middle cerebral artery occlusion; parameters: species or system Sprague Dawley rats; details: rat, in vivo, ip
[3] = test system: HT22 cells; test: H2O2-induced cytotoxicity in HT22 cells; format: cell-based, murine; details: Mus musculus, HT-22, read-out: H2O2-treated HT22 viability percentage
How it was run: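 Murine HT22 cells in DMEM with 10% newborn calf serum, 37°C, 5% CO2. Seeded at 20,000 cells/well and grown 24 h. Pretreated in quadruplicate with test compound (10–100 µM) for 2 h, exposed to 500 µM H2O2 for 1 h, then given fresh medium for 12 h. Viability by MTT. Four separate experiments, mean ± SD.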

[4] = test system: GSH-Px, SOD, NO and MDA in brain tissue; test: Antioxidant stress activity in vivo after I/R; parameters: species or system Sprague Dawley rats; details: I/R rats; for content of SOD in comparison with the model group: 3d 10, 20 and 50 mg/kg, NBP 20 mg/kg, Eda 3.0 mg/kg
How it was run: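 Male Sprague Dawley rats underwent filament MCAO, 2 h occlusion then reperfusion. Test compound (10, 20, 50 mg/kg; model vehicle oil) given ip 15 min after MCAO onset. At 24 h reperfusion, under chloral hydrate, brains were rinsed in cold saline; ischemic core and penumbra were separated and stored at −70°C. After protein assay, T-SOD and GSH-Px activities, MDA and NO were measured by kits. n=10, mean ± SD, ANOVA/Newman–Keuls.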

[5] = 50 mg/kg by gavage daily for 2 days
[6] = 3 mg/kg by gavage daily for 2 days

| SMILES | Black tail length (cm) 24 hours [1, 5] | Black tail occurrence (%) 24 hours [1, 5] | Black tail length (cm) 48 hours [1, 5] | Black tail occurrence (%) 48 hours [1, 5] | infarct size reduced by ([2]; 20 mg/kg) | viability at 100 µM [3] | NO activity ([4]; 20 mg/kg, 24 hours postreperfusion, model 1.51) | content of SOD in comparison with the model group [4] | Black tail length (cm) 24 hours [1, 6] | Black tail occurrence (%) 24 hours [1, 6] | Black tail length (cm) 48 hours [1, 6] | Black tail occurrence (%) 48 hours [1, 6] | infarct size reduced by ([2]; 3 mg/kg) | levels of GSH-Px activity vs model animals ([4]; ischemic core, 3d 50 mg/kg, Eda 3 mg/kg) |
| --- | --- | --- | --- | --- | --- | --- | --- | --- | --- | --- | --- | --- | --- | --- |
| CCCCC1OC(=O)c2ccccc21 (centres unmarked) [NBP, 3-n-butylphthalide] | 3.1±0.3 cm | 30% | 3.5±0.5 cm | 50% | 26.19% | 71.5% | 0.92 U/mg | increased |  |  |  |  |  |  |
| CC1=NN(c2ccccc2)C(=O)C1 [Eda, edaravone] |  |  |  |  |  | 69.9% |  | increased | 4.6±1.7 cm | 70% | 4.5±1.8 cm | 80% | 69.65% | significantly higher |
| CC(=O)Oc1ccccc1C(=O)O [ASP, aspirin] | 1.5±0.5 cm | 30% | 2.4±0.6 cm | 40% |  |  |  |  |  |  |  |  |  |  |
